Results reported in ChEMBL document CHEMBL3994615, “Design, synthesis and antibacterial evaluation of novel pleuromutilin derivatives possessing piperazine linker” (2017).
In brackets after ≈: the same amount, converted by molar mass.

What was measured:
Assay type in all cases: functional
Staphylococcus aureus [1] = assay: Antibacterial activity against methicillin-resistant Staphylococcus aureus ATCC 43300 after overnight incubation by broth dilution method
Outline: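 CLSI broth dilution MIC in Mueller-Hinton broth. Compounds were dissolved in methanol, diluted in broth, and tested over a two-fold range, with final methanol 1.25% in the top well. Inoculum was colonies in saline after 18–24 h growth at 37 °C in 5% CO2. Plates ran 24 h at 37 °C. MIC was the lowest concentration preventing visible growth. Duplicate wells, drug-free and solvent controls.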

Staphylococcus aureus [2] = assay: Antibacterial activity against Staphylococcus aureus ATCC 29213 after overnight incubation by broth dilution method
Outline: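 CLSI broth microdilution MIC. Compounds dissolved in methanol, diluted to working solution in Mueller-Hinton broth. Strain recovered in broth 18–24 h at 37 °C, 5% CO2; colonies suspended in saline for inoculum. Final test range 0.016–32, plates incubated 24 h at 37 °C. MIC read as the lowest concentration preventing visible growth. Duplicates, with drug-free and solvent-blank columns; final methanol 1.25%.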

Enterococcus faecalis = assay: Antibacterial activity against Enterococcus faecalis ATCC 29212 after overnight incubation by broth dilution method
Outline: (§1)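 CLSI broth microdilution MIC. Compounds dissolved in methanol, diluted to working solution in Brain Heart Infusion broth. Organisms recovered in broth 18–24 h at 37 °C, 5% CO2; inoculum from colonies suspended in saline. Test range 0.016–32 (final), incubated 24 h at 37 °C. MIC taken as the lowest concentration inhibiting visible growth. Run in duplicate with drug-free and solvent-blank columns; final methanol 1.25%.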

Enterococcus faecium = assay: Antibacterial activity against Enterococcus faecium ATCC 35667 after overnight incubation by broth dilution method; outline: as §1
Staphylococcus aureus [3] = assay: Antibacterial activity against methicillin-resistant Staphylococcus aureus ATCC 43300 infected in neutropenic mouse assessed as mouse survival rate at 40 mg/kg, iv administered 1 hr post infection relative to control; conditions: ATCC 43300, iv
Outline: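 Female ICR mice (23–25 g) were made neutropenic with cyclophosphamide ip, 150 mg/kg 4 days and 100 mg/kg 1 day before infection. They were infected ip with 0.5 mL of ~10⁷ CFU/mL MRSA, then given compound iv at 40 mg/kg 1 h post-infection, with tiamulin given the same way as comparator. 10 mice per group; survival recorded.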

SMILES | MIC (Staphylococcus aureus [1]) | MIC (Staphylococcus aureus [2]) | MIC (Enterococcus faecalis) | MIC (Enterococcus faecium) | survival at 40 mg/kg (Staphylococcus aureus [3])
C=C[C@]1(C)C[C@@H](OC(=O)CN2CCN(C(=O)CN3CCN(c4ccccc4[N+](=O)[O-])CC3)CC2)[C@]2(C)[C@H](C)CC[C@]3(CCC(=O)[C@H]32)[C@@H](C)[C@@H]1O | 0.0625 µg/mL (≈ 0.0901 µM) | 0.0625 µg/mL (≈ 0.0901 µM) | 2 µg/mL (≈ 2.88 µM) | > 32 µg/mL | –
C=C[C@]1(C)C[C@@H](OC(=O)CN2CCN(C(=O)CN3CCN(c4ccc(O)cc4)CC3)CC2)[C@]2(C)[C@H](C)CC[C@]3(CCC(=O)[C@H]32)[C@@H](C)[C@@H]1O | 1 µg/mL (≈ 1.5 µM) | 2 µg/mL (≈ 3.01 µM) | 8 µg/mL (≈ 12 µM) | > 32 µg/mL | –
C=C[C@]1(C)C[C@@H](OC(=O)CN2CCN(C(=O)CN3CCN(c4ccccc4OC)CC3)CC2)[C@]2(C)[C@H](C)CC[C@]3(CCC(=O)[C@H]32)[C@@H](C)[C@@H]1O | 0.5 µg/mL (≈ 0.736 µM) | 0.5 µg/mL (≈ 0.736 µM) | 4 µg/mL (≈ 5.89 µM) | > 32 µg/mL | –
C=C[C@]1(C)C[C@@H](OC(=O)CN2CCN(C(=O)CN3CCN(c4cccc(C)c4)CC3)CC2)[C@]2(C)[C@H](C)CC[C@]3(CCC(=O)[C@H]32)[C@@H](C)[C@@H]1O | 0.25 µg/mL (≈ 0.377 µM) | 0.5 µg/mL (≈ 0.754 µM) | 4 µg/mL (≈ 6.03 µM) | > 32 µg/mL | –
C=C[C@]1(C)C[C@@H](OC(=O)CN2CCN(C(=O)CN3CCN(c4ccccc4O)CC3)CC2)[C@]2(C)[C@H](C)CC[C@]3(CCC(=O)[C@H]32)[C@@H](C)[C@@H]1O | 0.5 µg/mL (≈ 0.752 µM) | 1 µg/mL (≈ 1.5 µM) | 2 µg/mL (≈ 3.01 µM) | > 32 µg/mL | –
C=C[C@]1(C)C[C@@H](OC(=O)CN2CCN(C(=O)CN3CCN(c4cccc([N+](=O)[O-])c4)CC3)CC2)[C@]2(C)[C@H](C)CC[C@]3(CCC(=O)[C@H]32)[C@@H](C)[C@@H]1O | 0.0625 µg/mL (≈ 0.0901 µM) | 0.25 µg/mL (≈ 0.36 µM) | 2 µg/mL (≈ 2.88 µM) | > 32 µg/mL | –
C=C[C@]1(C)C[C@@H](OC(=O)CN2CCN(C(=O)CN3CCN(C)CC3)CC2)[C@]2(C)[C@H](C)CC[C@]3(CCC(=O)[C@H]32)[C@@H](C)[C@@H]1O | 0.125 µg/mL (≈ 0.213 µM) | 0.5 µg/mL (≈ 0.852 µM) | 2 µg/mL (≈ 3.41 µM) | > 32 µg/mL | –
C=C[C@]1(C)C[C@@H](OC(=O)CN2CCN(C(=O)CN3CCN(c4ccccc4Cl)CC3)CC2)[C@]2(C)[C@H](C)CC[C@]3(CCC(=O)[C@H]32)[C@@H](C)[C@@H]1O | 0.015 µg/mL (≈ 0.022 µM) | 0.5 µg/mL (≈ 0.732 µM) | 4 µg/mL (≈ 5.85 µM) | > 32 µg/mL | –
C=C[C@]1(C)C[C@@H](OC(=O)CN2CCN(C(=O)CN3CCN(c4ccc(Cl)cc4)CC3)CC2)[C@]2(C)[C@H](C)CC[C@]3(CCC(=O)[C@H]32)[C@@H](C)[C@@H]1O | 0.015 µg/mL (≈ 0.022 µM) | 0.125 µg/mL (≈ 0.183 µM) | 2 µg/mL (≈ 2.93 µM) | > 32 µg/mL | 50%
C=C[C@]1(C)C[C@@H](OC(=O)CN2CCN(C(=O)CN3CCN(c4ccc(OC)cc4)CC3)CC2)[C@]2(C)[C@H](C)CC[C@]3(CCC(=O)[C@H]32)[C@@H](C)[C@@H]1O | 0.25 µg/mL (≈ 0.368 µM) | 0.5 µg/mL (≈ 0.736 µM) | 2 µg/mL (≈ 2.95 µM) | > 32 µg/mL | –
C=C[C@]1(C)C[C@@H](OC(=O)CN2CCN(C(=O)CN3CCN(c4ccc(C)cc4)CC3)CC2)[C@]2(C)[C@H](C)CC[C@]3(CCC(=O)[C@H]32)[C@@H](C)[C@@H]1O | 0.125 µg/mL (≈ 0.189 µM) | 0.25 µg/mL (≈ 0.377 µM) | 2 µg/mL (≈ 3.02 µM) | > 32 µg/mL | –
C=C[C@]1(C)C[C@@H](OC(=O)CN2CCN(C(=O)CN3CCN(c4ccc([N+](=O)[O-])cc4)CC3)CC2)[C@]2(C)[C@H](C)CC[C@]3(CCC(=O)[C@H]32)[C@@H](C)[C@@H]1O | 0.015 µg/mL (≈ 0.0216 µM) | 0.125 µg/mL (≈ 0.18 µM) | 1 µg/mL (≈ 1.44 µM) | > 32 µg/mL | –
C=C[C@]1(C)C[C@@H](OC(=O)CN2CCN(C(=O)CN3CCN(c4ccccc4)CC3)CC2)[C@]2(C)[C@H](C)CC[C@]3(CCC(=O)[C@H]32)[C@@H](C)[C@@H]1O | 0.125 µg/mL (≈ 0.193 µM) | 0.25 µg/mL (≈ 0.385 µM) | 4 µg/mL (≈ 6.16 µM) | > 32 µg/mL | –
C=C[C@]1(C)C[C@@H](OC(=O)CN2CCN(C(=O)CN3CCN(c4ccccc4C)CC3)CC2)[C@]2(C)[C@H](C)CC[C@]3(CCC(=O)[C@H]32)[C@@H](C)[C@@H]1O | 0.0625 µg/mL (≈ 0.0943 µM) | 0.25 µg/mL (≈ 0.377 µM) | 2 µg/mL (≈ 3.02 µM) | > 32 µg/mL | –
C=C[C@]1(C)C[C@@H](OC(=O)CN2CCNCC2)[C@]2(C)[C@H](C)CC[C@]3(CCC(=O)[C@H]32)[C@@H](C)[C@@H]1O | 1 µg/mL (≈ 2.24 µM) | 2 µg/mL (≈ 4.48 µM) | 8 µg/mL (≈ 17.9 µM) | > 32 µg/mL | –
C=C[C@]1(C)C[C@@H](OC(=O)CN2CCN(C(=O)CN3CCN(c4cccc(O)c4)CC3)CC2)[C@]2(C)[C@H](C)CC[C@]3(CCC(=O)[C@H]32)[C@@H](C)[C@@H]1O | 0.25 µg/mL (≈ 0.376 µM) | 0.5 µg/mL (≈ 0.752 µM) | 2 µg/mL (≈ 3.01 µM) | > 32 µg/mL | –
C=C[C@]1(C)C[C@@H](OC(=O)CN2CCN(C(=O)CCl)CC2)[C@]2(C)[C@H](C)CC[C@]3(CCC(=O)[C@H]32)[C@@H](C)[C@@H]1O | > 32 µg/mL | > 32 µg/mL | > 32 µg/mL | > 32 µg/mL | –
C=C[C@]1(C)C[C@@H](OC(=O)CN2CCN(C(=O)CN3CCN(c4cccc(Cl)c4)CC3)CC2)[C@]2(C)[C@H](C)CC[C@]3(CCC(=O)[C@H]32)[C@@H](C)[C@@H]1O | 0.03 µg/mL (≈ 0.0439 µM) | 0.25 µg/mL (≈ 0.366 µM) | 2 µg/mL (≈ 2.93 µM) | > 32 µg/mL | –
C=C[C@]1(C)C[C@@H](OC(=O)CN2CCN(C(=O)CN3CCN(c4cccc(OC)c4)CC3)CC2)[C@]2(C)[C@H](C)CC[C@]3(CCC(=O)[C@H]32)[C@@H](C)[C@@H]1O | 0.25 µg/mL (≈ 0.368 µM) | 0.25 µg/mL (≈ 0.368 µM) | 2 µg/mL (≈ 2.95 µM) | > 32 µg/mL | –
C=C[C@]1(C)C[C@@H](OC(=O)CO)[C@]2(C)[C@H](C)CC[C@]3(CCC(=O)[C@H]32)[C@@H](C)[C@@H]1O [PLEUROMULIN] | 2 µg/mL (≈ 5.28 µM) | 8 µg/mL (≈ 21.1 µM) | 16 µg/mL (≈ 42.3 µM) | > 32 µg/mL | –
C=C[C@]1(C)C[C@@H](OC(=O)CS[C@@H]2C[C@H]3CC[C@@H](C2)N3C)[C@]2(C)[C@H](C)CC[C@]3(CCC(=O)[C@H]32)[C@@H](C)[C@@H]1O [RETAPAMULIN] | 0.0625 µg/mL (≈ 0.121 µM) | 0.0625 µg/mL (≈ 0.121 µM) | – | > 32 µg/mL | –
C=C[C@]1(C)C[C@@H](OC(=O)CSCCN(CC)CC)[C@]2(C)[C@H](C)CC[C@]3(CCC(=O)[C@H]32)[C@@H](C)[C@@H]1O [TIAMULIN] | 0.125 µg/mL (≈ 0.253 µM) | 0.5 µg/mL (≈ 1.01 µM) | 2 µg/mL (≈ 4.05 µM) | > 32 µg/mL | 10%
C=C[C@]1(C)C[C@@H](OC(=O)CSC(C)(C)CNC(=O)[C@H](N)C(C)C)[C@]2(C)[C@H](C)CC[C@]3(CCC(=O)[C@H]32)[C@@H](C)[C@@H]1O [VALNEMULIN] | 0.03 µg/mL (≈ 0.0531 µM) | 0.125 µg/mL (≈ 0.221 µM) | 1 µg/mL (≈ 1.77 µM) | > 32 µg/mL | –
